Assay results of several laboratories.
Compare with care: the assays were run in different laboratories.
Target: cGMP-dependent protein kinase 1 (PRKG1, Homo sapiens, UniProt Q13976)
Sequence (Q13976 1-671, as in one of the studies): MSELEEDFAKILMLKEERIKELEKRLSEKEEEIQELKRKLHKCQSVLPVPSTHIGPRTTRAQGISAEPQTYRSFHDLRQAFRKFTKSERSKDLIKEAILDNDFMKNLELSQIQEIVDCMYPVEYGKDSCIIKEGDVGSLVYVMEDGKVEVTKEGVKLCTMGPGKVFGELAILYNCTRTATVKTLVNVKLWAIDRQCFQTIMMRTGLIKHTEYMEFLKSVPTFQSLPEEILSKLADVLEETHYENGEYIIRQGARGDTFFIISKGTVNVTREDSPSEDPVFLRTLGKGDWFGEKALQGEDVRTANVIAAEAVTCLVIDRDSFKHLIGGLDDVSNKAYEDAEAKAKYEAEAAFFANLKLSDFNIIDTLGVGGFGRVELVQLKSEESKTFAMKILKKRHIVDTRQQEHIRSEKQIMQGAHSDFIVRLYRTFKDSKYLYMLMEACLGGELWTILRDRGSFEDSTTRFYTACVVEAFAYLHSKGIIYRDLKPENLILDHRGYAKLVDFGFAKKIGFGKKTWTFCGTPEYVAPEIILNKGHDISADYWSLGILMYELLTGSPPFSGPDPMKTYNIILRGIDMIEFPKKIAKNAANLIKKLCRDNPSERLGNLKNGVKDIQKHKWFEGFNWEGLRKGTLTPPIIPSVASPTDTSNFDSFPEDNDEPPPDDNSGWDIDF

| SMILES | effect on | method | concentration | remaining binding [%] |
| --- | --- | --- | --- | --- |
| O=C(NCCCN1CCOCC1)c1ccc(Nc2ncc(Cl)c(-c3ccc(Cl)s3)n2)cc1 | binding | competition with immobilised ligand | 1 µM | 100 |
| COc1ccc2c(c1)O[C@@H](c1ccc(OC)c(OC)c1)C[C@H]2NC(=O)C1(c2ccc3c(c2)OC(F)(F)O3)CC1 | cell-free assay | competition with immobilised ligand | 1 µM | 100 |
| CNC(=O)[C@@H]1CC[C@@H](n2c(-c3ccc4cnccc4c3)nc3ccc(C(=O)NCc4cccc(C(N)=O)c4)cc32)C1 | binding | competition with immobilised ligand | 1 µM | 98 |
| CN(CCCC(F)(F)F)c1nccc(-c2cnn3ncccc23)n1 | binding |  | 1 µM | 100 |
| CCCOc1ccc([C@H]2[C@H](C(=O)O)[C@@H](c3ccc4c(c3)OCO4)CN2CC(=O)Nc2c(CC)cccc2CC)cc1 | cell-free assay | competition with immobilised ligand | 1 µM | 88 |
| Nc1ncc2c(n1)-c1c([nH]c3ccc(C#CC4CC4)cc13)CCCC2 | binding | competition with immobilised ligand | 1 µM | 86 |
| COc1cc(-c2cn(C3CCc4c(F)cccc4N(CC(F)(F)F)C3=O)nn2)ccc1-n1cnc(C)c1 (stereo not drawn) | cell-free assay | competition with immobilised ligand | 1 µM | 100 |
| O=C(Nc1c[nH]nc1C(=O)NC1CCNCC1)c1cc(F)cc(F)c1 | binding | competition with immobilised ligand | 1 µM | 100 |
| O=C(N[C@H]1CCCCC/C=C\C2C[C@@]2(C(=O)O)NC(=O)[C@@H]2C[C@@H](Oc3ccncc3)CN2C1=O)OC1CCCC1 (stereo partly drawn) | binding | competition with immobilised ligand | 1 µM | 100 |
| N[C@H]1CCN(c2nccc(-c3cnn4ncccc34)n2)C1 | binding |  | 1 µM | 89 |
| C[C@@]1(Cc2ccc(C#N)cc2)C(=O)N(c2cc(Cl)cc(Cl)c2)c2ncc(C(=O)NC3(c4nc(C5CCC5)no4)CC3)n21 | cell-free assay | competition with immobilised ligand | 1 µM | 100 |
| c1cnn2ncc(-c3ccnc(N4CCC45COC5)n3)c2c1 | binding |  | 1 µM | 89 |
| FC(F)(F)Oc1cccc(-c2cnc3ccc(-c4ccncc4)nn23)c1 | cell-free assay | competition with immobilised ligand | 5 µM | 98 |
| COc1ccnn2ncc(-c3ccnc(N(C)C)n3)c12 | binding |  | 1 µM | 100 |
| C=CC(=O)N1CCC(C(=O)NCC(=O)N2CCN(c3nc(-c4cnc(N)nc4C(F)F)nc(N4CCOCC4)n3)CC2)CC1 | binding | competition with immobilised ligand | 1 µM | 87 |
| Cc1cnc(Nc2ccc(C(=O)N3CCC(N4CCCC4)CC3)cc2)nc1-c1cc2ccccc2s1 | binding | competition with immobilised ligand | 1 µM | 100 |
| C[C@@H]1CCN(c2nccc(-c3cnn4ncccc34)n2)C1 | binding |  | 1 µM | 68 |
| FC(F)(F)c1ccc2c(c1)nc(-c1cccnc1)n2C1CC1 | cell-free assay | competition with immobilised ligand | 1 µM | 87 |
| O=C(c1ccc(Nc2ncc(Cl)c(-c3cc4ccccc4s3)n2)cc1)N1CCC(N2CCCC2)CC1 | binding | competition with immobilised ligand | 1 µM | 100 |
| CN(C)c1nccc(-c2cnn3ncccc23)n1 | binding |  | 1 µM | 100 |
| COc1ncc2cc3ccccc3nc2c1C#N | cell-free assay | competition with immobilised ligand | 5 µM | 100 |
